# Rpn11 inh: Rpn11 (PSMD14) deubiquitinase inhibitors, primary screen, biochemical, fluorescence polarization, uHTS; calls only at 20 µM; human 26S proteasome, Ub4-pepOG fluorescence polarization; 20S core pre-blocked with epoxomicin; 360,000 tested, 0.59% active; 26S proteasome non-ATPase regulatory subunit 14 (Homo sapiens), O00487;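 active = inhibition at 20 µM, scaled to each plate's controls, above about 33%, limit read from the data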
# CSN deneddyl inh: inhibitors of CSN-mediated cullin deneddylation, primary screen, biochemical, fluorescence polarization, uHTS; inhibition, % at 12.5 µM; Purified CSN, SCF-Nedd8-OG deneddylation; 360,000 tested, 0.38% active; COP9 signalosome complex subunit 5 (Homo sapiens), Q92905;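 active = pattern-corrected inhibition above about 35%, with an unprinted fluorescence ratio check between 0.5 and 1.5, limit read from the data, passing the limit was not always enough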;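 note: 0% = enzyme with substrate and 100% = substrate without enzyme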
#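 Assay system: Purified human Csn5 enzyme expressed in HEK293T cells | Amount: Enzyme 0.24 nM | Measured by: Fluorescence polarization readout | Medium: Tris/NaCl/DTT buffer, pH 7.5 | Compound dosing: One concentration, 12.5 µM, 0.25% DMSO | Times: 90 min incubation of compound, enzyme and substrate at room temperature | Control set: no-enzyme wells high, enzyme-with-substrate wells low | Read-out: % inhibition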
# TPT1 inhibitor: Candida albicans TPT1 enzyme inhibitors, primary screen, biochemical, fluorescence polarization. recombinant caTPT1, FP RNA substrate dephosphorylation. inhibition, % at 5 µM. 300,000 tested, 0.81% active;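 active = inhibition above the mean of all tested compounds plus 3 SD, set per screening campaign, cut at about 24% in these data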;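 note: plate controls were DMSO alone for no effect and ferristatin control at 100 nM for full effect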
# HNF4A DNA FP: change in binding of human HNF4A to DNA, primary screen, biochemical, fluorescence polarization, FITC-DNA | Hepatocyte nuclear factor 4-alpha (Homo sapiens), P41235 | 1 h | activity change, % at 10 µM | 360,000 tested, 0.3% active | AID 1224865, 2016; in the data active = activity change above about 30%, passing the limit was not always enough
# Target sequence (P41235 whole entry, looked up): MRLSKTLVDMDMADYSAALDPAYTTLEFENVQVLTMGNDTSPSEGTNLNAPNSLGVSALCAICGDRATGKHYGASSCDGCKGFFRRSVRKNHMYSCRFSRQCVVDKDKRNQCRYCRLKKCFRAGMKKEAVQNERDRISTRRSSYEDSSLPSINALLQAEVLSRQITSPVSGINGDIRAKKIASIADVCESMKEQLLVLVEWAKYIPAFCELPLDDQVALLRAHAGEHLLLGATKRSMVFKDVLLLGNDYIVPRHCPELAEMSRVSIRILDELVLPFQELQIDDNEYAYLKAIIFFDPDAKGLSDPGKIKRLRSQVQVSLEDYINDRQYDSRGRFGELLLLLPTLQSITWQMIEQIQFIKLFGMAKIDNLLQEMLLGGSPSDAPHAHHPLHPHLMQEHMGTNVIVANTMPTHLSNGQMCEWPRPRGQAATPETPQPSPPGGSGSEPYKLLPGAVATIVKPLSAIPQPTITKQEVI
# caTPT1 confirm: Candida albicans TPT1 inhibitors, confirmation, biochemical, fluorescence polarization, triplicate; shares compounds with TPT1 inhibitor; recombinant caTPT1, RNase T1 coupled; inhibition, % at 5 µM; 2,400 tested, 74% active;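 active = inhibition above the primary screen limit, the mean inhibition of all tested compounds plus 3 SD, cut at about 25% in these data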
# RNase T1 counter: RNase T1 inhibitors, counter-screen for TPT1 inhibitor project, biochemical, fluorescence polarization. shares compounds with TPT1 inhibitor. RNase T1 cleavage, 1536-well. inhibition, % at 5 µM. 2,400 tested, 83% active. AID 2153, 2009;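 active = inhibition above the solvent-only control well mean plus 3 SD, limit set per screening run, cut at about 23% in these data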;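 note: plate controls were DMSO wells with enzyme for no effect and wells without RNase T1 for full effect; inhibitors block cleavage so intact labeled substrate keeps polarization high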
# Target sequence (P00651 whole entry, looked up): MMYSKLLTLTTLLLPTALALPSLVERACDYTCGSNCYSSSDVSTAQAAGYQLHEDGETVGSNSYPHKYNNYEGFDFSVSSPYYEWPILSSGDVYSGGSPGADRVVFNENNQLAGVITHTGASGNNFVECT
# Active calls of the source: *; i = inactive; . = not tested or not shown; + = active, no number. Most compounds without a hit are left out; they make up all but 1.5% or so of the library.
SMILES,Rpn11 inh,CSN deneddyl inh,TPT1 inhibitor,HNF4A DNA FP,caTPT1 confirm,RNase T1 counter
Cc1ccc(OCC(=O)Nc2ccc(S(=O)(=O)Nc3ccccn3)cc2)c(C)c1,i,-3.9,35.7*,-2.6,3.2,6.1
CCCC(=O)N1CCC1(C)C(=O)NS(=O)(=O)c1cccc(F)c1 (centres undefined),i,-2.5,.,-0.8,.,.
CC(NC(=O)/C(=C/c1cccc([N+](=O)[O-])c1)NC(=O)c1ccco1)C(=O)O (centres undefined),i,-1.6,130.3*,-1.1,3.3,8.3
O=C(COC(=O)C1CC2CCCC(C1)C2=O)NNC(=O)c1ccccc1Br (centres undefined),i,2.3,.,-1.4,.,.
Cc1nc2ccccc2c(=O)n1/N=C/c1ccc(O)c(O)c1O,i,33.1,-5.2,-28.6,.,.
COc1ccc(-n2c(N)c(C(=O)NCc3ccco3)c3nc4ccccc4nc32)c(OC)c1,i,25.1,39.2*,3.3,9.8,17.0
N#C/C(=C\c1ccc(-c2ccc(F)cc2)o1)C(=O)Nc1nc(-c2cccs2)cs1,i,-13.6,-1.9,-5.2,.,.
CC[C@H](C)[C@H]1CNC(=S)N1CC1CCN(CCCCc2ccccc2)CC1,i,-0.1,.,3.5,.,.
N#Cc1ccccc1Cn1c(=O)n(CCC(=O)NCc2ccco2)c(=O)c2ccccc21,i,-3.6,+,0.6,19.8,25.2*
Oc1c(/C=N/c2ccccn2)sc2ccccc12,i,10.7,44.8*,14.5,56.6*,67.2*
CC(C)NC(=O)C1CCN(C2CCN(C(=O)/C=C/c3cccs3)CC2)CC1,i,-2.8,24.9*,0.7,5.6,14.6
Cc1ccc(S(=O)(=O)N(C)C)cc1NC(=O)CSc1nncs1,i,-11.2,4.0,-1.1,.,.
CC(=O)Nc1ccc(/C=C2/Sc3ccccc3C2=O)cc1,i,4.5,44.5*,0.7,42.8*,50.5*
c1ccc(CCC2Cc3ccccc3N2)cc1 (centres undefined),i,-4.6,.,3.8,.,.
CC(C)N1CCc2c(sc(NC(=O)c3ccc(S(=O)(=O)N4CCOCC4)cc3)c2C(N)=O)C1,i,8.7,36.1*,0.4,43.1*,55.6*
CC1CCCN(S(=O)(=O)c2ccc(C(=O)Nc3sc4c(c3C(N)=O)CCN(C)C4)cc2)C1 (centres undefined),i,12.9,73.5*,19.3,64.1*,71.3*
CCN1CCN(Cc2c(O)ccc3c(=O)c(-c4ccccc4OC)coc23)CC1,i,6.0,2.7,0.8,.,.
CC(=O)OC(C(=O)Nc1nncs1)c1ccccc1 (centres undefined),i,4.2,.,-4.2,.,.
Cc1nc(N2CCN(Cc3ccccc3)CC2)nc2c1CCC2,i,1.0,-0.4,0.2,.,.
CCc1ccc(CN(Cc2cccnc2)C(=O)/C=C/c2ccc(OC)cc2)cc1,.,25.9,39.2*,60.3*,88.6*,102.2*
Nc1c(C(=O)Nc2ccc(F)cc2)sc2nc(-c3ccco3)ccc12,i,19.6,28.0*,14.4,24.6*,33.5*
C/C(=N\Nc1cccc(Cl)c1)C1(C)N(O)C(C)(C)C(c2ccco2)=[N+]1[O-] (centres undefined),i,2.5,1.2,-1.2,.,.
Nc1c(N(CCO)C(=O)C2CCCC2)c(=O)[nH]c(=O)n1Cc1ccccc1,i,-2.6,.,0.5,.,.
COc1ccc(NC(=O)Nc2c[nH]c(=O)[nH]c2=O)cc1OC,i,4.7,-5.1,1.7,.,.
Cc1ccc(N2C(=O)CS/C2=C(\C(Cl)=C(Cl)Cl)[N+](=O)[O-])cc1,i,5.4,93.3*,20.9,43.0*,50.8*
SMILES,Rpn11 inh,CSN deneddyl inh,TPT1 inhibitor,HNF4A DNA FP,caTPT1 confirm,RNase T1 counter
CCOC(=O)C1C(=O)C=C(c2ccc(C)cc2)CC1c1ccccc1 (centres undefined),i,-4.1,0.2,-3.0,.,.
COc1ccc(C(=O)c2sc3nc(-c4ccccc4)ccc3c2N)cc1OC,i,16.9,90.8*,68.7*,87.9*,93.8*
Cc1nc2ccccc2c(=O)n1/N=C/c1ccc2ccccc2c1O,i,7.3,54.1*,1.3,25.9*,34.5*
CCOc1ccc2nc(SCC(=O)c3cccs3)sc2c1,i,6.2,-6.2,1.3,.,.
COc1ccc(-c2ccc3c(N)c(C(=O)c4ccc(OC)c(OC)c4)sc3n2)cc1,i,4.9,53.5*,20.7,59.8*,70.2*
COc1ccc(/C=C/C(=O)Nc2sc3c(c2C(=O)NCc2cccnc2)CCCC3)cc1,i,0.5,-3.0,-5.9,.,.
COc1cc(/C=C2/C(=O)CNC2=O)ccc1O,i,11.6,29.9*,3.4,54.6*,77.1*
Cn1c(-c2c(N)n(-c3ccccc3)c3nc4ccccc4nc23)nc2ccccc21,i,-11.4,40.4*,8.2,42.7*,52.3*
Cc1ccc(CC(=O)CCc2ccccc2)cc1,i,-0.9,33.6*,3.5,4.8,5.2
Cc1cccc(-n2c(N)c(-c3nc4ccccc4n3C)c3nc4ccccc4nc32)c1,i,-2.0,26.0*,2.4,25.0*,36.1*
COc1cc(/C=C/C(=O)CC(=O)/C=C/c2ccc(O)c(OC)c2)ccc1O,.,110.8,139.2*,111.7,146.6*,135.2*
O=C(Nc1nc(-c2ccccc2)cs1)c1ccco1,i,3.2,0.6,-2.8,.,.
N#C/C(=C/c1ccc(-c2ccc(S(N)(=O)=O)cc2)o1)c1nc2ccccc2s1,.,-95.5,73.4*,107.3,40.8*,50.0*
CC(=O)N(\C=C/C=C/C=C1\Sc2ccccc2C1=O)c1ccccc1,i,0.9,57.5*,48.8*,84.4*,94.0*
O=C(COc1ccc(/C=N/NC(=O)c2ccncc2)cc1)Nc1cccc([N+](=O)[O-])c1,i,0.9,3.3,4.4,.,.
Cn1nnnc1Sc1ncnc2scc(-c3ccc(Br)cc3)c12,i,13.7,.,2.2,.,.
Oc1c(C=Nc2ccc(Cl)cn2)sc2ccccc12,i,8.9,30.9*,0.0,38.6*,49.2*
CCCNC(=O)c1ccccc1NC(=O)c1cccc(-n2cnnn2)c1,i,2.8,.,-0.2,.,.
Cc1ccc(NC(=O)CSc2nc(=O)n(CCCN3CCOCC3)c3c2CCCC3)c(C)c1,i,-4.9,66.0*,1.0,2.9,4.1
Cc1ccc2nc(/C(C#N)=C/c3ccc(-c4cccc([N+](=O)[O-])c4)o3)[nH]c2c1,i,45.5,76.2*,23.1,65.4*,74.0*
CCN(C)C1CN(Cc2cn(Cc3ccccc3)nn2)S(=O)(=O)C1 (centres undefined),.,-4.7,.,1.9,.,.
COC(=O)c1cc(NC(=O)c2cccc(Cl)c2)c(=O)oc1/C=C/Nc1cc(C)cc(C)c1,.,.,194.0*,.,166.3*,155.4*
